Data from ChEMBL document CHEMBL2417525, “In vitro pharmacological and toxicological effects of norterpene peroxides isolated from the Red Sea sponge Diacarnus erythraeanus on normal and cancer cells” (J Nat Prod, 2013).
Calls of active or inactive are those of the source. The rule behind the calls is not given here.

Assays:
[1] = Cytotoxicity against human U373 cells after 72 hrs by MTT assay; type: functional, cell-based, U-373MG ATCC
In short: (§1)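 MTT reduction read by spectrophotometry after 72 h compound exposure; growth measured as treated vs control optical density, IC50 taken as the concentration giving 50% growth reduction. Six replicates per condition. Cells grown in RPMI with 10% heat-inactivated FBS, 4 mM glutamine, gentamicin and penicillin–streptomycin; NHDF fibroblasts were instead kept in FGM-2 fibroblast medium.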

[2] = Cytotoxicity against human Hs683 cells after 72 hrs by MTT assay; type: functional, cell-based, Hs 683; in short: as §1
[3] = test system: MCF7; assay: Cytotoxicity against human MCF7 cells after 72 hrs by MTT assay; type: functional, cell-based; in short: as §1
[4] = test system: U-251; assay: Cytotoxicity against human U251 cells after 72 hrs by MTT assay; type: functional, cell-based; in short: as §1
[5] = test system: PC-3; assay: Cytotoxicity against human PC3 cells after 72 hrs by MTT assay; type: functional, cell-based; in short: as §1
[6] = test system: A549; assay: Cytotoxicity against human A549 cells after 72 hrs by MTT assay; type: functional, cell-based; in short: as §1
[7] = test system: SK-MEL-28; assay: Cytotoxicity against human SK-MEL-28 cells after 72 hrs by MTT assay; type: functional, cell-based; in short: as §1
[8] = test system: PC-3; assay: Induction of apoptosis in human PC3 cells at 1 uM after 72 hrs by TUNEL staining; type: functional
In short: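 TUNEL apoptosis staining with a commercial kit, read by flow cytometry. PC3 prostate cells were untreated or exposed to 1 μM for 72 h, four replicates. Kit-supplied lymphoma cells served as extra negative and positive controls.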

[9] = test system: Hs 683; assay: Induction of apoptosis in human Hs683 cells at 1 uM after 72 hrs by TUNEL staining; type: functional, cell-based
[10] = test system: Hs 683; assay: Induction of ROS production in human Hs683 cells at 10 uM after 72 hrs by flow cytometry; type: functional
In short: (§2)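 Hs683 and U373 glioma cells were exposed to 10 μM for 48 and 72 h; the positive control was 4 mM H2O2 for 1 h. Cells were then loaded with 20 μM DCFH-DA in phenol-red-free RPMI for 1 h at 37 °C, washed twice and detached. Fluorescence was measured by flow cytometry, run once in quadruplicate.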

[11] = Induction of ROS production in human U373 cells at 10 uM after 72 hrs by flow cytometry; type: functional, U-373MG ATCC; in short: as §2
[12] = test system: NHDF; assay: Cytotoxicity against human NHDF cells after 72 hrs by MTT assay; type: cell-based; in short: as §1
[13] = test system: A549; assay: Cytotoxicity against human A549 cells assessed as growth inhibition at 10 uM after 24 hrs by MTT assay; type: functional, cell-based
[14] = test system: A549; assay: Cytotoxicity against human A549 cells assessed as growth inhibition at 10 uM […] by quantitative video microscopic analysis; type: functional, cell-based
In short: (§3)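 Computer-assisted phase-contrast time-lapse microscopy in T25 flasks with 10 μM compound. Cells were counted on images at 6, 12, 24 h for U373 and A549, and at 24, 48, 72 h for SKMEL-28. Global growth is last-image count over first-image count. The ratio index is treated global growth over untreated control global growth. Run in triplicate.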

[15] = test system: U-373MG ATCC; assay: Cytotoxicity against human U373 cells assessed as growth inhibition at 10 uM […] by quantitative video microscopic analysis; type: functional, cell-based; in short: as §3
[16] = test system: SK-MEL-28; assay: Cytotoxicity against human SK-MEL-28 cells assessed as growth inhibition at 10 uM after 24 hrs by MTT assay; type: functional, cell-based
[17] = test system: HBL-100; assay: Cytotoxicity against human HBL100 cells after 72 hrs by MTT assay; type: cell-based; conditions: HBL-100, 72 h; in short: as §1
[18] = test system: LoVo; assay: Cytotoxicity against human LoVo cells after 72 hrs by MTT assay; type: functional, cell-based; in short: as §1
[19] = test system: HaCaT; assay: Cytotoxicity against human HaCaT cells after 72 hrs by MTT assay; type: cell-based; in short: as §1
[20] = test system: U-373MG ATCC; assay: Induction of apoptosis in human U373 cells at 1 uM after 72 hrs by TUNEL staining; type: functional, cell-based
[21] = test system: B16-F10; assay: Cytotoxicity against mouse B16F10 cells after 72 hrs by MTT assay; type: functional, cell-based; conditions: B16-F10, 72 h; in short: as §1
[22] = test system: SK-MEL-28; assay: Cytotoxicity against human SK-MEL-28 cells assessed as growth inhibition at 10 uM after 24 to 72 hrs by quantitative video microscopic analysis; type: functional, cell-based; in short: as §3
[23] = test system: U-373MG ATCC; assay: Induction of ROS production in human U373 cells at 10 uM after 48 hrs by flow cytometry; type: functional, cell-based; in short: as §2
[24] = test system: U-373MG ATCC; assay: Cytotoxicity against human U373 cells assessed as growth inhibition at 10 uM after 24 hrs by MTT assay; type: functional, cell-based
[25] = Homo sapiens, U373 MG, 72 h, read-out: IC50
[26] = Homo sapiens, Hs 683, 72 h, read-out: IC50
[27] = Homo sapiens, MCF7, 72 h, read-out: IC50
[28] = Homo sapiens, U-251, 72 h, read-out: IC50
[29] = Homo sapiens, PC-3, 72 h, read-out: IC50
[30] = Homo sapiens, A549, 72 h, read-out: IC50
[31] = Homo sapiens, SK-MEL-28, 72 h, read-out: IC50

Row | SMILES | IC50 [1, 25] [µM] | IC50 [2, 26] [µM] | IC50 [3, 27] [µM] | IC50 [4, 28] [µM] | IC50 [5, 29] [µM] | IC50 [6, 30] [µM] | IC50 [7, 31] [µM] | other results
1 | C=C1CCC[C@@H]2[C@@](C)(CC[C@@]3(C)CC[C@H]([C@H](C)C(=O)OC)OO3)[C@H](C)CC[C@@]12C | 53 | 35 | 36 | 54 | 44 | 24 | 44 | –
2 | COC(=O)[C@@H](C)[C@H]1CC[C@@](C)(CCC2=C(C)CCCC2(C)C)OO1 | – | – | – | – | – | – | – | IC50 ([1]; u-373mg atcc): ND(Unstable); IC50 ([2]; hs 683): ND(Unstable); IC50 ([3]; mcf7): ND(Unstable); IC50 ([4]; u-251): ND(Unstable); IC50 ([5]; pc-3): ND(Unstable); IC50 ([6]; a549): ND(Unstable); IC50 ([7]; sk-mel-28): ND(Unstable)
3 | O=C1N[C@@H]2C(=C[C@H](O)[C@@H](O)[C@H]2O)c2cc3c(c(O)c21)OCO3 [NARCICLASINE] | – | – | – | – | – | – | – | Activity [8]: >85%
4 | C=C1CCCC(C)(C)C1(O)CC/C(C)=C/CC[C@]1(C)CC[C@@H]([C@@H](C)C(=O)O)OO1 (stereo partly specified) [HURGHAPEROXIDE] | 83 | 37 | 45 | 87 | 73 | 31 | 73 | –
5 | C/C(=C\CC[C@]1(C)CC[C@@H]([C@@H](C)C(=O)O)OO1)CCC12OC1(C)CCCC2(C)C (relative stereo) | 7 | 3 | 6 | – | 2 | 3 | 22 | –
6 | C=C1CCC[C@@H]2[C@@H](CC[C@@]3(C)CC[C@H]([C@H](C)C(=O)O)OO3)[C@H](C)CC[C@@]12C [SIGMOSCEPTRELLIN B] | > 100 | > 100 | > 100 | > 100 | > 100 | > 100 | > 100 | –
7 | COC(=O)[C@H](C)[C@H]1CC[C@@](C)(CCC2=C(C)CCCC2(C)C)OO1 [NUAPAPUIN A METHYL ESTER] | 99 | 38 | 51 | 91 | 80 | 25 | 80 | –
8 | CC1=C(CC[C@]2(C)O[C@H]2CC[C@]2(C)CC[C@@H]([C@@H](C)C(=O)O)OO2)C(C)(C)CCC1 (relative stereo) | 4 | 3 | 4 | – | 1 | 3 | 15 | –
9 | CC1=C(CC/C(C)=C/CC[C@@]2(C)CC[C@H]([C@H](C)C(=O)O)OO2)C(C)(C)CCC1 | 7 | 4 | 7 | 8 | 8 | 3 | 8 | Activity [9]: inactive; Activity [10]: 30%; Activity [11]: 30%; IC50 [12]: 26 µM; growth inhibition (GI) [13]: Active; growth inhibition (GI) [14]: Active; growth inhibition (GI) [15]: Active; growth inhibition (GI) [16]: Active; IC50 [17]: 3000 nM; IC50 [18]: 6 µM; IC50 [19]: 23 µM; Activity [20]: inactive; IC50 [21]: 3000 nM; growth inhibition (GI) [22]: Active; Activity [23]: Active; growth inhibition (GI) [24]: Active
